# In ChEMBL document CHEMBL1944580, “Synthesis of novel sulfonamide-1,2,4-triazoles, 1,3,4-thiadiazoles and 1,3,4-oxadiazoles, as potential antibacterial and antifungal agents. Biological evaluation and conformational analysis studies” (2012):
# Key:
# Talaromyces funiculosus [1] = test: Antifungal activity against Penicillium funiculosum ATCC 36839 treated for 72 hrs followed by sub-cultivated for 5 days by serial dilution method; format: functional
# Method in brief: (§1)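 MFC obtained after the 72 h, 28 °C malt-broth microdilution (spore inoculum about 1.0 × 10^5 per well, compounds from 1 mg/ml DMSO). 2 µl was serially subcultured into 100 µl broth per well and incubated a further 5 days at 28 °C. MFC is the lowest concentration with no visible growth, taken as 99.5% killing of the original inoculum.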
# Bacillus cereus [2] = test: Antibacterial activity against Bacillus cereus clinical isolate after 24 hrs by micro dilution method; format: functional
# Method in brief: (§2)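 Microdilution MIC in 96-well plates. Bacterial suspensions adjusted in sterile saline to 1.0 × 10^5 CFU/ml, giving 1.0 × 10^4 cfu per well in LB broth. Compounds tested at up to 1 mg/ml. Plates incubated 24 h. MIC taken as the lowest concentration with no visible growth under a binocular microscope. OD at 655 nm was also read against a blank and the positive control. Streptomycin and ampicillin were the positive controls.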
# Bacillus cereus [3] = test: Antibacterial activity against Bacillus cereus clinical isolate treated for 24 hrs followed by sub-cultivated for 72 hrs by micro dilution method; format: functional
# Method in brief: (§3)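 2 µl from each well was serially subcultured into 100 µl fresh broth per well and incubated a further 72 h. MBC is the lowest concentration with no visible growth, taken as 99.5% killing of the original inoculum. Streptomycin and ampicillin were the positive controls.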
# Fulvia fulva [4] = test: Antifungal activity against Fulvia fulva after 72 hrs by serial dilution method; format: functional
# Method in brief: (§4)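 Modified microdilution MIC. Spores were washed from malt agar cultures with sterile 0.85% saline containing 0.1% Tween 80 and adjusted to about 1.0 × 10^5 per 100 µl well in malt broth. Compounds were dissolved in DMSO (1 mg/ml). Plates incubated 72 h at 28 °C. MIC is the lowest concentration with no visible growth under a binocular microscope. Bifonazole and ketoconazole were the references.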
# Aspergillus versicolor [5] = test: Antifungal activity against Aspergillus versicolor ATCC 11730 treated for 72 hrs followed by sub-cultivated for 5 days by serial dilution method; format: functional; method in brief: as §1
# Escherichia coli [6] = test: Antibacterial activity against Escherichia coli ATCC 35210 after 24 hrs by micro dilution method; format: functional; settings: ATCC 35210, 24 h; method in brief: as §2
# Listeria monocytogenes [7] = test: Antibacterial activity against Listeria monocytogenes NCTC 7973 after 24 hrs by micro dilution method; format: functional; settings: NCTC 7973, 24 h; method in brief: as §2
# Listeria monocytogenes [8] = test: Antibacterial activity against Listeria monocytogenes NCTC 7973 treated for 24 hrs followed by sub-cultivated for 72 hrs by micro dilution method; format: functional; method in brief: as §3
# Escherichia coli [9] = test: Antibacterial activity against Escherichia coli ATCC 35210 treated for 24 hrs followed by sub-cultivated for 72 hrs by micro dilution method; format: functional; method in brief: as §3
# Trichoderma viride [10] = test: Antifungal activity against Trichoderma viride IAM 5061 treated for 72 hrs followed by sub-cultivated for 5 days by serial dilution method; format: functional; method in brief: as §1
# Staphylococcus aureus [11] = test: Antibacterial activity against Staphylococcus aureus ATCC 6538 after 24 hrs by micro dilution method; format: functional; settings: ATCC 6538, 24 h; method in brief: as §2
# Aspergillus flavus [12] = test: Antifungal activity against Aspergillus flavus ATCC 9643 after 72 hrs by serial dilution method; format: functional; settings: ATCC 9643, 72 h; method in brief: as §4
# Salmonella typhimurium [13] = test: Antibacterial activity against Salmonella Typhimurium ATCC 13311 treated for 24 hrs followed by sub-cultivated for 72 hrs by micro dilution method; format: functional, Salmonella enterica subsp. enterica serovar Typhimurium; settings: Salmonella enterica; method in brief: as §3
# Salmonella typhimurium [14] = test: Antibacterial activity against Salmonella Typhimurium ATCC 13311 after 24 hrs by micro dilution method; format: functional, Salmonella enterica subsp. enterica serovar Typhimurium; settings: Salmonella enterica, ATCC 13311, 24 h; method in brief: as §2
# Aspergillus versicolor [15] = test: Antifungal activity against Aspergillus versicolor ATCC 11730 after 72 hrs by serial dilution method; format: functional; settings: ATCC 11730, 72 h; method in brief: as §4
# Penicillium ochrochloron [16] = test: Antifungal activity against Penicillium ochrochloron ATCC 9112 after 72 hrs by serial dilution method; format: functional; settings: ATCC 9112, 72 h; method in brief: as §4
# Aspergillus fumigatus [17] = test: Antifungal activity against Aspergillus fumigatus human isolate after 72 hrs by serial dilution method; format: functional; method in brief: as §4
# Aspergillus flavus [18] = test: Antifungal activity against Aspergillus flavus ATCC 9643 treated for 72 hrs followed by sub-cultivated for 5 days by serial dilution method; format: functional; method in brief: as §1
# Pseudomonas aeruginosa [19] = test: Antibacterial activity against Pseudomonas aeruginosa ATCC 27853 treated for 24 hrs followed by sub-cultivated for 72 hrs by micro dilution method; format: functional; method in brief: as §3
# Micrococcus flavus [20] = test: Antibacterial activity against Micrococcus flavus ATCC 10240 treated for 24 hrs followed by sub-cultivated for 72 hrs by micro dilution method; format: functional; method in brief: as §3
# Talaromyces funiculosus [21] = test: Antifungal activity against Penicillium funiculosum ATCC 36839 after 72 hrs by serial dilution method; format: functional; settings: ATCC 36839, 72 h; method in brief: as §4
# Staphylococcus aureus [22] = test: Antibacterial activity against Staphylococcus aureus ATCC 6538 treated for 24 hrs followed by sub-cultivated for 72 hrs by micro dilution method; format: functional; method in brief: as §3
# Enterobacter cloacae [23] = test: Antibacterial activity against Enterobacter cloacae human isolate after 24 hrs by micro dilution method; format: functional; method in brief: as §2
# Penicillium ochrochloron [24] = test: Antifungal activity against Penicillium ochrochloron ATCC 9112 treated for 72 hrs followed by sub-cultivated for 5 days by serial dilution method; format: functional; method in brief: as §1
# Aspergillus fumigatus [25] = test: Antifungal activity against Aspergillus fumigatus human isolate treated for 72 hrs followed by sub-cultivated for 5 days by serial dilution method; format: functional; method in brief: as §1
# Micrococcus flavus [26] = test: Antibacterial activity against Micrococcus flavus ATCC 10240 after 24 hrs by micro dilution method; format: functional; settings: ATCC 10240, 24 h; method in brief: as §2
# Fulvia fulva [27] = test: Antifungal activity against Fulvia fulva treated for 72 hrs followed by sub-cultivated for 5 days by serial dilution method; format: functional; method in brief: as §1
# Enterobacter cloacae [28] = test: Antibacterial activity against Enterobacter cloacae human isolate treated for 24 hrs followed by sub-cultivated for 72 hrs by micro dilution method; format: functional; method in brief: as §3
# Aspergillus niger [29] = test: Antifungal activity against Aspergillus niger ATCC 6275 after 72 hrs by serial dilution method; format: functional; settings: ATCC 6275, 72 h; method in brief: as §4
# Trichoderma viride [30] = test: Antifungal activity against Trichoderma viride IAM 5061 after 72 hrs by serial dilution method; format: functional; settings: IAM 5061, 72 h; method in brief: as §4
# Pseudomonas aeruginosa [31] = test: Antibacterial activity against Pseudomonas aeruginosa ATCC 27853 after 24 hrs by micro dilution method; format: functional; settings: ATCC 27853, 24 h; method in brief: as §2
# Aspergillus niger [32] = test: Antifungal activity against Aspergillus niger ATCC 6275 treated for 72 hrs followed by sub-cultivated for 5 days by serial dilution method; format: functional; method in brief: as §1
MIC (Bacillus cereus [2]) [µM],MIC (Fulvia fulva [4]) [µM],MIC (Escherichia coli [6]) [µM],MIC (Listeria monocytogenes [7]) [µM],MIC (Staphylococcus aureus [11]) [µM],MIC (Aspergillus flavus [12]) [µM],MIC (Salmonella typhimurium [14]) [µM],MIC (Aspergillus versicolor [15]) [µM],MIC (Penicillium ochrochloron [16]) [µM],MIC (Aspergillus fumigatus [17]) [µM],SMILES,MFC (Talaromyces funiculosus [1]) [µM],MBC (Bacillus cereus [3]) [µM],MFC (Aspergillus versicolor [5]) [µM],MBC (Listeria monocytogenes [8]) [µM],MBC (Escherichia coli [9]) [µM],MFC (Trichoderma viride [10]) [µM],MBC (Salmonella typhimurium [13]) [µM],MFC (Aspergillus flavus [18]) [µM],MBC (Pseudomonas aeruginosa [19]) [µM],MBC (Micrococcus flavus [20]) [µM],further results
250,60,500,250,500,60,500,250,130,130,CCCn1c(Cc2cc(OC)c(OC)cc2S(=O)(=O)N(C)C)n[nH]c1=S,250,500,500,250,500,130,500,130,500,500,MIC (Talaromyces funiculosus [21]): 130 µM; MBC (Staphylococcus aureus [22]): 500 µM; MIC (Enterobacter cloacae [23]): 250 µM; MFC (Penicillium ochrochloron [24]): 250 µM; MFC (Aspergillus fumigatus [25]): 250 µM; MIC (Micrococcus flavus [26]): 250 µM; MFC (Fulvia fulva [27]): 130 µM; MBC (Enterobacter cloacae [28]): 250 µM; MIC (Aspergillus niger [29]): 60 µM; MIC (Trichoderma viride [30]): 60 µM; MIC (Pseudomonas aeruginosa [31]): 500 µM; MFC (Aspergillus niger [32]): 130 µM
250,250,630,630,380,130,630,130,130,130,COc1cc(Cc2n[nH]c(=S)n2C(C)C)c(S(=O)(=O)N(C)C)cc1OC,250,500,380,630,630,30,630,380,630,630,MIC (Talaromyces funiculosus [21]): 130 µM; MBC (Staphylococcus aureus [22]): 380 µM; MIC (Enterobacter cloacae [23]): 630 µM; MFC (Penicillium ochrochloron [24]): 380 µM; MFC (Aspergillus fumigatus [25]): 250 µM; MIC (Micrococcus flavus [26]): 630 µM; MFC (Fulvia fulva [27]): 250 µM; MBC (Enterobacter cloacae [28]): 630 µM; MIC (Aspergillus niger [29]): 130 µM; MIC (Trichoderma viride [30]): 10 µM; MIC (Pseudomonas aeruginosa [31]): 630 µM; MFC (Aspergillus niger [32]): 380 µM
